Laboratory results published in paper PMC6210075 (ACS Omega, 2018).

Key:
serine hydrolases [1] = target: T1, serine hydrolases (Mus musculus, UniProt O08914); assay: Activity-based protein profiling; format: biochemical; conditions: mouse brain tissue homogenate, inhibitor 20 µM
T1 sequence (O08914 1-579): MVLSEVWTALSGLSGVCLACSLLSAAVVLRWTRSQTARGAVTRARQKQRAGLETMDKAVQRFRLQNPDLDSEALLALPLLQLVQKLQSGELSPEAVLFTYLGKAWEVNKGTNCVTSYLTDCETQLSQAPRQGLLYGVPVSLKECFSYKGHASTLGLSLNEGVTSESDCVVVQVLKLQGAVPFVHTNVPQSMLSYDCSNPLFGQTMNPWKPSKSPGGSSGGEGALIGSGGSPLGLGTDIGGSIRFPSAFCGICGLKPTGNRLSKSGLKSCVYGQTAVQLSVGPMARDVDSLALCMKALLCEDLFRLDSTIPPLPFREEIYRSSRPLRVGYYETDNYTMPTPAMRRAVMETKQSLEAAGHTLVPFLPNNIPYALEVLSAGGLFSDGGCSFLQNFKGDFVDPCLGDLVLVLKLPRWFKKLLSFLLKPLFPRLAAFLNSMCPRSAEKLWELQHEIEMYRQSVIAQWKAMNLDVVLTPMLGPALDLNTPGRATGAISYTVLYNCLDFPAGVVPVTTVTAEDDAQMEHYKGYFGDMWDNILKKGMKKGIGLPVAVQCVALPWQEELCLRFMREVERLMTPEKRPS

serine hydrolases [2] = assay: Activity-based protein profiling; format: biochemical, mouse; conditions: mouse liver tissue homogenate, inhibitor 20 µM
human FAAH [3] = target: T2, human FAAH (Homo sapiens, UniProt O00519); assay: FAAH fluorescent inhibition assay; format: biochemical; conditions: for decrease in activity/potency toward FAAH: compared to PF-750
T2 sequence (O00519 1-579): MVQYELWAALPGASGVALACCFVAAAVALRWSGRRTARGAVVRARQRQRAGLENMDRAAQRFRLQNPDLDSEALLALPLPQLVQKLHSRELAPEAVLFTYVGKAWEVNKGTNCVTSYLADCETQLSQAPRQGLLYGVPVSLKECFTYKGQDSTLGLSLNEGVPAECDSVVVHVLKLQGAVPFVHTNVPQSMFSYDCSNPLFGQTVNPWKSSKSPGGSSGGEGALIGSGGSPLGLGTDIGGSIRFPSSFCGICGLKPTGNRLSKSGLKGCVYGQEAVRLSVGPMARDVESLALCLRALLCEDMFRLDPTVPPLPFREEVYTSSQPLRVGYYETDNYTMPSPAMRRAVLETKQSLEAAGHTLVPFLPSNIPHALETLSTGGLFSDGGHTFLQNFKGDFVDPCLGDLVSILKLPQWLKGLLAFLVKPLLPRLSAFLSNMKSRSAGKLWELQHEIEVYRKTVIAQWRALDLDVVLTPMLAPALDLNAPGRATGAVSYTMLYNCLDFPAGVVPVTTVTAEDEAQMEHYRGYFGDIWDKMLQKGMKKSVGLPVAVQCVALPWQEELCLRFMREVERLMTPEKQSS

human sEH [4] = target: T3, human sEH (Homo sapiens, UniProt P34913); assay: sEH fluorescent inhibition assay; format: biochemical; conditions: compared to PF-750
T3 sequence (P34913 1-555): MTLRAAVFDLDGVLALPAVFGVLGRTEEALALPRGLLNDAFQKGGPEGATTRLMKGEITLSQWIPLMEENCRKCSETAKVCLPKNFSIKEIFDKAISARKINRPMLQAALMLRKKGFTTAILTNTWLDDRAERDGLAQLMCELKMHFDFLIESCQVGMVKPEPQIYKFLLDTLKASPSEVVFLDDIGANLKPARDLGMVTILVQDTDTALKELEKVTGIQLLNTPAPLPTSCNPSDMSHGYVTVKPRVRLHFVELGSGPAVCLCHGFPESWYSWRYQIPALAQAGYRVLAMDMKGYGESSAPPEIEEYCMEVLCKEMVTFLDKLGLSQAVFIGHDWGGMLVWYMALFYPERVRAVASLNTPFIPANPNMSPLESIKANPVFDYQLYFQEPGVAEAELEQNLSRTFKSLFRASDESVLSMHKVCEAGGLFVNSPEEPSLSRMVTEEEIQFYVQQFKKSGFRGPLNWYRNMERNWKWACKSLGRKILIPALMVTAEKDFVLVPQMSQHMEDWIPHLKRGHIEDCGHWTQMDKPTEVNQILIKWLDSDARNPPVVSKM

human sEH [5] = target: T3, human sEH; assay: FRET-based displacement assay for inhibitor dissociation from sEH; format: binding
mouse FAAH = target: T4, mouse FAAH (Mus musculus, UniProt O08914); assay: FAAH fluorescent inhibition assay, mouse crude tissue homogenate; format: biochemical; conditions: FAAH IC50 (5 min pre-incubation)
T4 sequence (O08914 1-579): T1 sequence (O08914 1-579)

[6] = Cassette dosing pharmacokinetics in rats; format: in vivo; conditions: male, Sprague-Dawley, rat, whole blood, po, 1 mg/kg
Method in brief: (§1)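 Test compounds were given as a cassette cocktail at 1 mg/kg each, p.o. in PEG300, to groups of 4 rats or 4 mice. Blood was taken by tail vein at set intervals and group averages were used.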

[7] = Cassette dosing pharmacokinetics in mice; format: in vivo; conditions: male, Swiss Webster, mouse, whole blood, po, 1 mg/kg
Method in brief: as §1

rat FAAH = target: T5, rat FAAH (Rattus norvegicus, UniProt P97612); assay: FAAH fluorescent inhibition assay, rat brain microsomes; format: biochemical; conditions: FAAH IC50 (5 min pre-incubation), 5 min pre-incubation
T5 sequence (P97612 1-579): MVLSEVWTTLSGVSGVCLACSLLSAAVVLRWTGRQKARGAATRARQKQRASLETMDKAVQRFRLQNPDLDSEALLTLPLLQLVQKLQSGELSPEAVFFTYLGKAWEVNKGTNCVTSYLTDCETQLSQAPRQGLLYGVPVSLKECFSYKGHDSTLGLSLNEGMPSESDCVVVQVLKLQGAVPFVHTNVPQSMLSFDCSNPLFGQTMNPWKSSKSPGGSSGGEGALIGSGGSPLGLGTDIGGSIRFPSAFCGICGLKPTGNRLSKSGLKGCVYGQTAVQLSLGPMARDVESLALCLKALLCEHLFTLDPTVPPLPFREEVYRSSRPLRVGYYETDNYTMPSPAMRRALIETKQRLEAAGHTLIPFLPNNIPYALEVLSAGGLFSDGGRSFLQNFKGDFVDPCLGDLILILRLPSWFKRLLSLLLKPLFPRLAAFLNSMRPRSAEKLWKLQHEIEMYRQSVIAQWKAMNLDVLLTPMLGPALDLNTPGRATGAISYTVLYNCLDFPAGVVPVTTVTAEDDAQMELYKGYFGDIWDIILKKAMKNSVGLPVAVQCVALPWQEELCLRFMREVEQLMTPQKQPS
Method in brief: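 Rat brain microsomes: tissue homogenized in 20 mM phosphate (pH 7.4, 5 mM EDTA), spun at 9000g for 20 min, then 100 000g for 1 h, and stored at −80 °C. OMP (100 μM final) in 0.1 M sodium phosphate pH 8, 0.1 mg/mL BSA, 2% DMSO, 37 °C. Fluorescence (ex 303/em 394 nm) read every 30 s for 10 min. No-enzyme background subtracted. IC50 from linear regression of log[I] vs % remaining activity; triplicates.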

human FAAH [8] = target: T2, human FAAH; assay: Ki and kinact determination on FAAH; format: biochemical
Method in brief: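 Crude baculovirus-expressed recombinant FAAH (High Five cell S9 fraction in 50 mM Tris/HCl pH 8.0, 1 mM CHAPS, 10% glycerol). OMP (100 μM final) was mixed with a range of test compound concentrations and held 5 min at 37 °C.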

Compound: NC(=O)c1cccc(-c2cccc(OC(=O)NC3CCCCC3)c2)c1 [URB597, cyclohexyl carbamic acid 3′-carbamoyl-biphenyl-3-yl ester, reference compound]
- intensity of the FAAH band (ABPP) (serine hydrolases [1]): reduced
- other serine hydrolase bands (ABPP) (serine hydrolases [2]): reduced the intensity of a band around 62.5 kDa

Compound: O=C(Nc1ccc(F)cc1)N1CCC(Cc2cnc3ccccc3c2)CC1 [compound 1]
- decrease in activity/potency toward FAAH (human FAAH [3]): 5 fold
- increase in activity/potency toward sEH (human sEH [4]): 7 fold

Compound: O=C(Nc1ccc(Cl)cc1)N1CCC(Cc2cnc3ccccc3c2)CC1 [compound 2]
- decrease in activity/potency toward FAAH (human FAAH [3]): 3 fold

Compound: O=C(Nc1ccccc1F)N1CCC(Cc2cnc3ccccc3c2)CC1 [compound 3]
- decrease in activity/potency toward FAAH (human FAAH [3]): 3 fold

Compound: COc1ccc(NC(=O)N2CCC(Cc3cnc4ccccc4c3)CC2)cc1 [compound 5]
- increase in activity/potency toward sEH (human sEH [4]): 5 fold

Compound: COc1ccc(NC(=O)N2CCC(Cc3ccc4ccccc4c3)CC2)cc1 [compound 8]
- increase in activity toward FAAH (human FAAH [3]; compared to 5 (3-quinoline)): 4 fold

Compound: O=C(Nc1ccc(C(F)(F)F)cc1)N1CCC(Cc2cccc(Oc3ccc(C(F)(F)F)cn3)c2)CC1 [compound 13]
- t1/2 (half-life on the enzyme) (human sEH [5]; human sEH): 9.9 min
- koff (human sEH [5]; read-out: koff × 10^–3): 1.2 s⁻¹
- IC50 (mouse FAAH): > 10 µM
- AUC [6]: 0.74 µM·h
- Cmax [6]: 66 nM
- intensity of the FAAH band (ABPP) (serine hydrolases [1]): does not appear to fully inhibit the band corresponding to FAAH
- other serine hydrolase bands (ABPP) (serine hydrolases [2]): neither 11, 13, 14, 18, nor PF-3845 had any effect on the intensity of other bands
- AUC [7]: 0.75 µM·h
- Cmax [7]: 65 nM
- IC50 (rat FAAH): > 10 µM
- Ki (human FAAH [8]): 0.037 µM
- kinact (human FAAH [8]): 0.000317 s⁻¹
- kinact/KI (human FAAH [8]): 500000 M⁻¹ s⁻¹
